From PubChem
NR2E3 ag-1: activates human NR2E3 receptor | Q9Y5X4 | CHO-S Gal4-NCOR/VP16-NR2E3 two-hybrid, luciferase | inhibition of corepressor binding, % at 3.98 µM | actives 0.35% (n = 360,000);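 active = inhibition above the mean of all tested compounds plus 3 SD, cut at about 70% in these data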;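 note: higher means lower luciferase signal from less NR2E3 corepressor binding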
Target sequence (Q9Y5X4 whole entry, looked up, the tested form may be a part): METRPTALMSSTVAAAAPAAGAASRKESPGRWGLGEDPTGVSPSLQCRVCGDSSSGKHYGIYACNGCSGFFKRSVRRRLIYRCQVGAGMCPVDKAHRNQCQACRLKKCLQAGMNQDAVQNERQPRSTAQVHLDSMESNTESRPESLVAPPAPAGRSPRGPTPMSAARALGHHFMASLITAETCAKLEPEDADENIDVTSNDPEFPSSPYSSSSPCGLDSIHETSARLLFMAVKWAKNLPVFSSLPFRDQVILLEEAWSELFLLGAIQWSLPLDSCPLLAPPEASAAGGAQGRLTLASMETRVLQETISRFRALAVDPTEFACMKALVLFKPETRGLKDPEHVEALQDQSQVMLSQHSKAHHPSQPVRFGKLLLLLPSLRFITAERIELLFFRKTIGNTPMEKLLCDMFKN
697 NFkB inh: inhibitors of the PMA/ionomycin-induced NF-kB reporter in 697 B cells; inhibition, % at 4 µM; AID 435022; 697 B-cell NF-kB luciferase reporter, 16 h; actives 0.33% (n = 330,000); in the data active = inhibition above about 35%
NR2E3 ag-2: activates human photoreceptor nuclear receptor NR2E3; Q9Y5X4; GST-NR2E3/biotin-RetCOR TR-FRET, 1536-well; inhibition of corepressor binding, % at 4.78 µM; actives 0.12% (n = 320,000);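 active = percent inhibition above the cutoff of mean plus 3 SD of all tested compounds, set per screening campaign, cut at about 20% in these data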
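Material: NR2E3–RetCOR corepressor complex / Amount: 1.35 nM GST-NR2E3 / Medium: Tris pH 7.5 / Compound: single nominal compound dose of 4.8 µM / Incubation: 5 h at 4 °C / Technique: TR-FRET, Eu(K)-anti-GST donor, streptavidin-D2 acceptor, ex 340, em 617/671 nm / Read-out basis: percent loss of FRET ratio relative to control wells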
FGF22 binding: FGF22 (human) thermal shift binding; actives 1.5% (n = 340,000); activity (Tm shift, normalised), % at 9.99 µM; AID 651658; recombinant FGF22 thermal shift, SYPRO orange fluorescence; percent of sucrose octasulfate shift, DMSO zero;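 active = mean Tm shift, scaled 0 neutral to 100 positive control, at about 1.3% or above, every replicate too, limit read from the data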
Target sequence (Q9HCT0 whole entry, looked up): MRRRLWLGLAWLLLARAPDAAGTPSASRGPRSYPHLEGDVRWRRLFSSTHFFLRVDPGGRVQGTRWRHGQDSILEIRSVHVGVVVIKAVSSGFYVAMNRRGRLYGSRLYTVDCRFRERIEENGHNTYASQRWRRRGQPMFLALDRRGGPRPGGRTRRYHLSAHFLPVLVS
Jurkat NFkB inh: inhibitors of the PMA/ionomycin-induced NF-kB reporter in Jurkat cells | PMA/ionomycin-induced NF-kB luciferase reporter, luminescence | inhibition, % at 4 µM | actives 0.53% (n = 330,000) | AID 435003; in the data active = inhibition above about 50%
miR122 inh: blocks miR-122 activity in Huh7 sensor cells. Huh7 miR-122 Renilla luciferase sensor, 48 h; neutral wells = 0, positive control = 100. activation (reporter increase), % at 12.5 µM. AID 602342. actives 0.3% (n = 340,000);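 active = mean replicate activation score at least 90 and every replicate individually at or above 90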;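 note: higher luciferase means less miR-122 activity so hits act as miR-122 inhibitors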
Jurkat NFkB conf: inhibitors of the PMA/ionomycin-induced NF-kB reporter in Jurkat cells, retest | inhibition, % at 4 µM | actives 27% (n = 2,700) | shares compounds with Jurkat NFkB inh | Jurkat NF-kB luciferase, 16 h;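 active = inhibition reaching about 45% at 4 µM in either replicate, limit read from the data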
Large screens that a line does not name were inactive (follow-up assays come after a bar, where shown). In the library only some 2.2% were active in any assay of this set; here they are far more common.

O=C(NCc1ccccn1)C1CCN(S(=O)(=O)c2ccccc2C(F)(F)F)CC1	none (no result: NR2E3 ag-2)
COC(=O)C1C(=O)c2c([nH]c(C(=O)OC3CCCC3)c2C)CC1C (stereo not given)	none (no result: FGF22 binding) | Jurkat NFkB conf inactive
CC1(C)CC(=O)c2c(O)cc(OCc3ccc(Br)cc3)cc2O1	none | Jurkat NFkB conf inactive
COc1ccc(-n2c(C)nn(CCOc3ccccc3)c2=O)cc1	none (no result: miR122 inh)
C[C@@H]1CN([C@H](C)CO)C(=O)c2c(c3ccccc3n2C)-c2ccccc2CO[C@@H]1CN(C)S(=O)(=O)Cc1ccccc1	none (no result: NR2E3 ag-1, 697 NFkB inh, NR2E3 ag-2, Jurkat NFkB inh, miR122 inh)
COCC(=O)Nc1ccc2c(c1)C(=O)N(C)[C@H]1CC[C@H](CC(=O)NCc3ccccc3F)O[C@@H]1CO2	none (no result: NR2E3 ag-1, 697 NFkB inh, NR2E3 ag-2, Jurkat NFkB inh, miR122 inh)
COc1ccc(OCCCC(=O)Nc2nc(C)c(C(C)=O)s2)cc1	none (no result: miR122 inh)
CC(C)NC(=O)N(C)C[C@H]1OCCCC[C@H](C)Oc2ccc(NS(=O)(=O)c3cccs3)cc2C(=O)N([C@@H](C)CO)C[C@H]1C	none (no result: NR2E3 ag-1, 697 NFkB inh, NR2E3 ag-2, Jurkat NFkB inh)
CCSc1ccc(-c2nn(-c3ccccc3)cc2/C=C(/C#N)C(=O)NC)cc1	none (no result: 697 NFkB inh, FGF22 binding, Jurkat NFkB inh)
C/C=C/COC(=O)c1[nH]c2c(c1C)C(=O)CC(c1ccco1)C2 (stereo not given)	Jurkat NFkB inh 59, miR122 inh inconclusive | Jurkat NFkB conf 43
O=S1(=O)C=C(Sc2nnc(-c3ccccc3)o2)c2ccccc21	Jurkat NFkB inh 90 (no result: FGF22 binding) | Jurkat NFkB conf 65
COc1cccc(N/C(N)=N/c2nc(CSc3ccccn3)cc(=O)[nH]2)c1	Jurkat NFkB inh 57.9 (no result: NR2E3 ag-1, FGF22 binding, miR122 inh) | Jurkat NFkB conf 56.1
CCOc1ccc(C(=O)NCc2ccncc2)cc1	none (no result: FGF22 binding)
Cc1ccc(-n2nc3c([n+]2[O-])CCc2c-3no[n+]2[O-])cc1	none (no result: FGF22 binding)
CCOC(=O)CSc1nc2cc(C)ccc2cc1C#N	none (no result: FGF22 binding) | Jurkat NFkB conf inactive
COc1cc(-c2noc(C)c2/C=C/c2ccc(N)cc2)cc(OC)c1OC	Jurkat NFkB inh 58 (no result: miR122 inh) | Jurkat NFkB conf inactive
COc1cc(-c2noc(C)c2C#Cc2ccccn2)cc(OC)c1OC	Jurkat NFkB inh 60 (no result: miR122 inh) | Jurkat NFkB conf inactive
Cc1nn(CC(=O)NC2(C)CCS(=O)(=O)C2)c(C)c1S(=O)(=O)N(C)C (stereo not given)	Jurkat NFkB inh 57 (no result: NR2E3 ag-2, miR122 inh) | Jurkat NFkB conf inactive
CN(C)CCOC1c2ccccc2CSc2ccccc21 (stereo not given)	none
O=C(C[C@@H]1CC[C@@H]2[C@H](COC[C@H](O)CN2S(=O)(=O)c2ccccc2)O1)NCc1ccc2c(c1)OCO2	none (no result: NR2E3 ag-1, 697 NFkB inh, NR2E3 ag-2, Jurkat NFkB inh)
COc1ccc(-c2cc(C(=O)Nc3cc(C)ccc3O)no2)cc1	Jurkat NFkB inh 62 | Jurkat NFkB conf inactive
NC(=Nc1ccc(Br)cc1)c1ccccc1	none
CCCc1nc2oc3ccccc3c(=O)c2c(=O)n1-c1ccc(C)cc1	none | Jurkat NFkB conf inactive
O=C(COc1ccccc1-c1ccccc1)N/N=C/c1cccc2ccccc12	Jurkat NFkB inh 56 (no result: FGF22 binding) | Jurkat NFkB conf 51
O=C(c1ccccc1F)N1CC[C@@H]2[C@H](CO)Nc3ccc(-c4cccc(F)c4)cc3[C@@H]21	none (no result: NR2E3 ag-1, 697 NFkB inh, NR2E3 ag-2, FGF22 binding, Jurkat NFkB inh)
CCCN(C)C[C@H]1OCCCC[C@H](C)Oc2ccc(N(C)C)cc2C(=O)N([C@@H](C)CO)C[C@H]1C	none (no result: NR2E3 ag-1, 697 NFkB inh, NR2E3 ag-2, FGF22 binding, Jurkat NFkB inh)
COc1ccc(/C=N/NC(=O)CCn2cnc(-c3ccccc3)c2-c2ccccc2)cc1	Jurkat NFkB inh 57 (no result: FGF22 binding, miR122 inh) | Jurkat NFkB conf inactive
COc1ccccc1NC(=O)N[C@@H]1CC[C@H](CCn2cc(C3(O)CCCC3)nn2)O[C@@H]1CO	none (no result: NR2E3 ag-1, 697 NFkB inh, NR2E3 ag-2, Jurkat NFkB inh)
CCCC(=O)Nc1ccc2c(c1)C(=O)N(C)[C@@H]1CC[C@@H](CC(=O)N3CCCCC3)O[C@@H]1CO2	none (no result: NR2E3 ag-1, 697 NFkB inh, NR2E3 ag-2, Jurkat NFkB inh)
COc1cc(NS(=O)(=O)c2ccc(OC)c(C)c2C)c(OC)cc1Cl	Jurkat NFkB inh 58, miR122 inh 272 (no result: FGF22 binding) | Jurkat NFkB conf 51
Cc1ccc(-n2c(C(C)C)nc3oc4ccccc4c(=O)c3c2=O)cc1	none (no result: miR122 inh) | Jurkat NFkB conf inactive
CCS(=O)(=O)c1ncc(Cl)c(C(=O)Nc2ccc(S(=O)(=O)N(C)c3ccccc3)cc2)n1	Jurkat NFkB inh 75 | Jurkat NFkB conf inactive
O=C(c1ccccn1)N1CC[C@@H]2[C@@H](CO)Nc3ccc(-c4ccccc4)cc3[C@@H]21	none (no result: NR2E3 ag-1, 697 NFkB inh, NR2E3 ag-2, Jurkat NFkB inh)
CCOC(=O)c1c(C)[nH]c(C)c1C(=O)COC(=O)/C=C/c1ccc(OC)cc1	Jurkat NFkB inh 51 (no result: NR2E3 ag-2) | Jurkat NFkB conf inactive
COc1ccc(S(=O)(=O)Nc2ccc3c(c2)n(C)c(=O)n3C)cc1C	none
